Bioassay records: PubChem, several laboratories
Shown is part of a subset that was picked to be rich in hits.
HSF1 activator – HSF-1 activators, primary screen, NIH3T3-HGL cells, MG132 stress, luminescence, single point; NIH3T3-HGL HSF-1 luciferase reporter, 8 h; 100% = twice DMSO control signal; activation, % at 9 µM; actives 1.7% (n = 300,000);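 active = mean replicate activation of at least 50% with a set share of replicates each reaching 50%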;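 note: 0% = median of the neutral control wells and 100% = twice that signal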
L major viab – Leishmania major promastigote growth inhibition, primary screen; Leishmania major promastigotes, resazurin fluorescence viability; inhibition, % at 10 µM; actives 9% (n = 200,000); in the data active = inhibition above about 50%;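 note: promastigotes grown with compound for 44 hours at 28 °C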
Hsp70 act – Hsp70 transcriptional activators, primary screen, cell-based, HeLa, Hsp70 promoter luciferase, luminescence, 10 µM; HeLa Hsp70 promoter luciferase reporter; scaled: vehicle 0, proteasome-inhibitor control 100%; actives 0.04% (n = 200,000); activation, % at 10 µM;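 active = activation above the mean across all tested compounds plus 3 SD, cutoff set per campaign, cut at about 5.5% in these data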;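 note: 100% = MG132 at 30 µM as the positive control and 0% = DMSO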
HSF1 inhib – HSF1 inhibitors in luciferase reporter cells, primary screen, cell-based, NIH3T3, luminescence. activity change, negative = inhibition, % at 7.5 µM (by protocol). AID 2098, 2009. actives 0.77% (n = 300,000). NIH3T3-HGL HSE-luciferase, MG132-induced, luminescence 8 h; active compounds read low;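 active = more than half of replicate wells show activity change below -50%, luminescence cut by over half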;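 note: luciferase reports HSF-1 transcriptional activity via heat shock element; 0% = median of DMSO wells and -100% = zero luminescence signal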
T cruzi inh – inhibitors of intracellular T. cruzi growth, primary screen, luminescence, NIH3T3 host cells | actives 1.4% (n = 300,000) | inhibition, % (test concentration not listed) | T. cruzi beta-gal in NIH3T3, 90 h;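 active = mean inhibition across valid replicates above about 55%, limit read from the data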;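 note: signal also drops with host cell toxicity which is not excluded here; 0% = plate median of DMSO wells and 100% = zero luminescence signal; higher percent means less beta-gal luminescence so fewer parasites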
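assay system = mouse NIH/3T3 fibroblasts infected with β-gal-expressing T. cruzi Tulahuen C4 | input = 5,000 NIH/3T3 host cells per well | buffer or medium = DMEM plus 2% FBS | timing = 3 h host attachment, then at least 90 h co-culture | measured by = GalScreen luminescence, 60 min | evaluation = luminescence reflecting intracellular parasite burden, expressed as percent inhibition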
Starred values were filed as active, the others as inactive; / = not tested or not shown.

SMILES	HSF1 activator	L major viab	Hsp70 act	HSF1 inhib	T cruzi inh
CN(C)c1ccc(/C=C2\CCC/C(=C\c3ccccc3)C2=O)cc1	33	49	0	16	11
CC(=O)OCC(=O)[C@H]1CC[C@H]2[C@@H]3CCC4=CC(=O)CC[C@]4(C)[C@H]3CC[C@]12C	-29	100*	0	-19	19
Cn1c(=O)oc2cc(S(=O)(=O)N3CCC(C(=O)NCc4ccccc4Cl)CC3)ccc21	-1	/	/	1	-10
Cc1sc2cc(-c3cccc([N+](=O)[O-])c3)c(-c3cccc([N+](=O)[O-])c3)c[n+]2c1C	-42	-3	-1	-26	-6
OC(COc1ccc2ccccc2c1)CN1CCCC1 (configuration not stated)	-1	74*	0	-2	3
Cc1ccc2[nH]c3c(N4CCc5ccccc5C4)ncnc3c2c1	92*	68*	0	52	8
O=C(/C=C/c1ccccc1)Nc1nc(-c2ccncc2)cs1	28	9	0	5	66*
Nc1c(S(=O)(=O)c2ccccc2)c2nc3ccccc3nc2n1/N=C/c1ccco1	8	17	0	13	22
CN(CCC#N)C(=O)COC(=O)c1ccc(Cl)cc1O	-18	-8	0	3	-10
Cc1cccc(C(C)C)c1NC(=O)c1ccc(CN(c2ccccc2)S(=O)(=O)c2ccccc2)cc1	2	31	0	-12	1
C/C(Cn1cnc([N+](=O)[O-])n1)=N\NC(=O)c1ccccc1O	-4	7	0	-5	56*
c1csc(-c2cnc3ccccc3n2)c1	53*	-5	0	11	11
Cn1cc(C(N)=O)c2ccccc21	-12	-7	0	-4	-15
Fc1ccc(-n2nnc(-c3cccnc3)n2)cc1	40	3	0	18	-16
CCN(CC(=O)Nc1ccc2c(c1)OCCO2)c1nc(-c2cccnc2)nc2ccccc12	9	53*	0	-5	12
CC1CCc2[nH]c3ccc(C(=O)NCCCOC(C)C)cc3c2C1 (configuration not stated)	5	14	1	1	-10
COc1ccccc1NC(=O)Nc1ccc(Cc2ccncc2)cc1	15	12	0	10	43
CCc1c(C#N)c(SCCC(=O)Nc2cccc(OC)c2)nc2c1C(=O)CC(C)(C)C2	13	7	0	12	28
COc1ccc(NC(=O)CSc2nnc(CN3CCOCC3)n2C)cc1Cl	-14	/	/	-9	-14
S=C(NCCCc1ccccc1)Nc1ccc(Cl)cc1	20	90*	0	-4	-5
O=C(C[n+]1ccc(C(=O)NCc2ccccc2)cc1)c1ccc2c(c1)OCCO2	14	-3	0	0	-6
CN(C)c1nc2ccccc2c(N)c1-c1ccccc1	/	96*	0	/	/
COC(=O)c1ccc2nc(NC(=O)C(C)(C)C)sc2c1	-66	21	-1	-55*	45
CCOc1cc(NC(=S)Nc2cccc(OC)c2)c(OCC)cc1NC(=O)c1ccc(C)cc1	2	-3	0	3	21
CCOC(=O)C1=C(C)Nc2sc(C(=O)c3ccc(F)cc3)c(N)c2C1c1ccc(C(=O)OC)cc1 (configuration not stated)	9	91*	0	4	50
SMILES	HSF1 activator	L major viab	Hsp70 act	HSF1 inhib	T cruzi inh
NC(=O)c1ccccc1NC(=O)CC12CC3CC(CC(Br)(C3)C1)C2	-12	/	/	-2	-13
COC(=O)c1cc(S(=O)(=O)NCc2ccc(S(N)(=O)=O)cc2)oc1C	0	/	/	-7	6
O=C(c1ccncc1)N1CCN(c2ccc(F)cc2)CC1	-73	-7	0	-66*	-2
O=C(NCC1CCCC(CNC(=O)Nc2ccc(Cl)cn2)C1)Nc1ccc(Cl)cn1 (configuration not stated)	56*	/	/	29	60*
C/C(=N\NC(=O)c1ccccn1)c1ccc(C(=O)O)s1	42	-6	0	18	-30
CCC(C)(C)NC(=O)C(c1ccc(OC)cc1)N(Cc1ccccc1)C(=O)CCC(=O)Nc1cc(C)on1 (configuration not stated)	-5	/	/	5	17
O=S(=O)(NCC1CCCO1)c1ccc(S(=O)(=O)N(Cc2ccc(F)cc2)Cc2ccco2)cc1 (configuration not stated)	8	0	0	4	-24
CCc1c(C)sc(NC(=S)N2CC(C)OC(C)C2)c1C(=O)OC (configuration not stated)	/	4	0	/	/
COc1cc(OC)c(-c2nnc(-c3ccc(OC)c(OC)c3OC)o2)cc1OC	4	56*	0	-9	13
CCN1CCCC1CNC(=O)c1cc(S(=O)(=O)N(C)C)ccc1Cl (configuration not stated)	-2	/	/	-13	-5
Cc1ccc(Nc2nc(N)nc(CSc3ncccn3)n2)cc1	66*	8	0	31	-5
CCNC(=O)c1cc(S(=O)(=O)N2CCSCC2)ccc1OC	-33	/	/	-19	-1
Cc1oc2ccc(NS(=O)(=O)c3ccc(C(C)(C)C)cc3)cc2c1C(=O)Nc1ccccc1	61*	44	0	18	24
O=C(COc1ccc(Cl)cc1Cl)OCn1nnc2ccccc2c1=O	-8	-3	0	10	-4
C=CCOc1ccc(/C=N/NC(=O)CN(c2cc(Cl)ccc2OC)S(=O)(=O)c2ccc(C)c([N+](=O)[O-])c2)cc1	-1	97*	0	2	2
O=c1/c(=C/c2ccco2)sc2n1CN(c1ccccc1)CN=2	22	1	0	-1	-2
CCCCCCC(=O)Nc1nc(C)c(-c2csc(Nc3ccccc3OC)n2)s1	0	55*	0	0	7
CCOc1ccccc1Nc1nnc(SCC(=O)NC(=O)c2cccn2C)s1	5	56*	0	-7	3
COc1ccccc1N/C(=N/c1nc(C)cc(C)n1)NC(C)=O	/	61*	0	/	/
